Results published in ChEMBL document CHEMBL5724801, “EUbOPEN Chemogenomics Library - Multiplex” (2024).
Where “and” joins values, the source holds several entries; their conditions need not be identical. Equal values may be shown once.

Tested on: U2OS
Assay: Multiplex assay against U2OS
Format: toxicity, cell-based
Details: human
Outline: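 Values for tubulin, mitochondrial-mass and membrane-permeability phenotypes are per cents of cells with healthy nuclei. These cells were identified by CellPathfinder machine-learning gating of live cells that had been stained at seeding with Hoechst33342, BioTracker Green Microtubule Cytoskeleton Dye, MitoTracker Red and Annexin V Alexa Fluor 680 and imaged on a CQ1 microscope at 37°C and 5% CO2 after compound addition. The gating first set Hoechst high-intensity objects apart from normal cells, then split normal cells into healthy, pyknosed or fragmented nuclei, and pyknosed cells into mitotic or apoptotic.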

[1] = 12 h, 1 µM, compound concentration 1 uM
[2] = 12 h, 10 µM, compound concentration 10 uM
[3] = 24 h, 1 µM, compound concentration 1 uM
[4] = 24 h, 10 µM, compound concentration 10 uM
[5] = 48 h, 1 µM, compound concentration 1 uM
[6] = 48 h, 10 µM, compound concentration 10 uM

COc1ccc2nc3ccc(OC)cc3c(SCCCN)c2c1.Cl
Population Apoptotic (%) [1]: 33.33% and 48.15% | Population Fragmented Nuclei (%) [1]: 5.01% and 5.7% | Population Healthy Nuclei (%) [1]: 88.22% and 80.31% | Population Hoechst High Intensity Objects (%) [1]: 0% | Population Membrane Permeable-Phenotype (%) [1]: 0.85% and 1.94% | Population Mitochondria Different-Phenotype (%) [1]: 0% and 12.26% | Population Mitotic Cells (%) [1]: 66.67% and 51.85% | Population Normal (%) [1]: 100% | Population Pyknosed Nuclei (%) [1]: 6.77% and 13.99% | Population Tubulin-Different-Phenotype (%) [1]: 1.14% and 0% | Total Cell Count [1]: 399 and 193 | Population Apoptotic (%) [2]: 50% and 100% | Population Fragmented Nuclei (%) [2]: 77.73% and 91.54% | Population Healthy Nuclei (%) [2]: 21.48% and 8.25% | Population Hoechst High Intensity Objects (%) [2]: 8.43% and 7.62% | Population Normal (%) [2]: 91.57% and 92.38% | Population Pyknosed Nuclei (%) [2]: 0.79% and 0.21% | Population Tubulin-Different-Phenotype (%) [2]: 28.57% and 40.17% | Total Cell Count [2]: 1388 and 1535 | Population Apoptotic (%) [3]: 29.73% and 51.52% | Population Fragmented Nuclei (%) [3]: 3.05% and 1.4% | Population Healthy Nuclei (%) [3]: 89.9% and 83.18% | Population Hoechst High Intensity Objects (%) [3]: 0% | Population Membrane Permeable-Phenotype (%) [3]: 0.85% and 2.81% | Population Mitochondria Different-Phenotype (%) [3]: 0% and 7.3% | Population Mitotic Cells (%) [3]: 70.27% and 48.48% | Population Normal (%) [3]: 100% | Population Pyknosed Nuclei (%) [3]: 7.05% and 15.42% | Population Tubulin-Different-Phenotype (%) [3]: 1.06% and 1.69% | Total Cell Count [3]: 525 and 214 | Population Apoptotic (%) [4]: 50% and 78.57% | Population Fragmented Nuclei (%) [4]: 75.02% and 91.84% | Population Hoechst High Intensity Objects (%) [4]: 12.85% and 7.48% | Population Mitotic Cells (%) [4]: 50% and 21.43% | Population Normal (%) [4]: 87.15% and 92.52% | Population Pyknosed Nuclei (%) [4]: 0.64% and 0.94% | Population Tubulin-Different-Phenotype (%) [4]: 6.62% and 18.52% | Total Cell Count [4]: 1424 and 1617 | Population Apoptotic (%) [5]: 46.15% and 46.51% | Population Fragmented Nuclei (%) [5]: 3.96% and 4.36% | Population Healthy Nuclei (%) [5]: 90.62% and 82.24% | Population Hoechst High Intensity Objects (%) [5]: 0% | Population Membrane Permeable-Phenotype (%) [5]: 1.03% and 0.76% | Population Mitochondria Different-Phenotype (%) [5]: 0% and 2.65% | Population Mitotic Cells (%) [5]: 53.85% and 53.49% | Population Normal (%) [5]: 100% | Population Pyknosed Nuclei (%) [5]: 5.42% and 13.4% | Population Tubulin-Different-Phenotype (%) [5]: 0.8% and 1.52% | Total Cell Count [5]: 960 and 321 | Population Apoptotic (%) [6]: 45% and 53.85% | Population Fragmented Nuclei (%) [6]: 69.73% and 94.1% | Population Hoechst High Intensity Objects (%) [6]: 23.54% and 11.4% | Population Mitotic Cells (%) [6]: 55% and 46.15% | Population Normal (%) [6]: 76.46% and 88.6% | Population Pyknosed Nuclei (%) [6]: 2.07% and 0.82% | Population Tubulin-Different-Phenotype (%) [6]: 6.23% and 18.52% | Total Cell Count [6]: 1266 and 1798

COc1ccc2c(c1)C(C(=O)N(Cc1ccc(N(C)C)cc1)c1ccc(C(C)C)cc1)CCC2.Cl (stereo unspecified)
Population Apoptotic (%) [1]: 70% | Population Fragmented Nuclei (%) [1]: 36% and 17% | Population Healthy Nuclei (%) [1]: 54% and 73% | Population Hoechst High Intensity Objects (%) [1]: 4% and 3% | Population Membrane Permeable-Phenotype (%) [1]: 8% and 9% | Population Mitochondria Different-Phenotype (%) [1]: 5% and 3% | Population Mitotic Cells (%) [1]: 29% and 30% | Population Normal (%) [1]: 95% and 96% | Population Pyknosed Nuclei (%) [1]: 9% and 8% | Population Tubulin-Different-Phenotype (%) [1]: 4% and 2% | Total Cell Count [1]: 264 and 122 | Population Apoptotic (%) [2]: 38% and 60% | Population Fragmented Nuclei (%) [2]: 27% and 16% | Population Healthy Nuclei (%) [2]: 50% and 60% | Population Hoechst High Intensity Objects (%) [2]: 4% | Population Membrane Permeable-Phenotype (%) [2]: 73% and 43% | Population Mitochondria Different-Phenotype (%) [2]: 55% and 73% | Population Mitotic Cells (%) [2]: 61% and 40% | Population Normal (%) [2]: 95% | Population Pyknosed Nuclei (%) [2]: 22% and 23% | Population Tubulin-Different-Phenotype (%) [2]: 80% and 58% | Total Cell Count [2]: 224 and 113 | Population Apoptotic (%) [3]: 75% and 100% | Population Fragmented Nuclei (%) [3]: 27% and 18% | Population Healthy Nuclei (%) [3]: 61% and 73% | Population Hoechst High Intensity Objects (%) [3]: 4% and 2% | Population Membrane Permeable-Phenotype (%) [3]: 5% | Population Mitochondria Different-Phenotype (%) [3]: 4% and 1% | Population Mitotic Cells (%) [3]: 24% and 0% | Population Normal (%) [3]: 95% and 97% | Population Pyknosed Nuclei (%) [3]: 11% and 7% | Population Tubulin-Different-Phenotype (%) [3]: 4% and 2% | Total Cell Count [3]: 273 and 146 | Population Apoptotic (%) [4]: 71% and 86% | Population Fragmented Nuclei (%) [4]: 25% and 20% | Population Healthy Nuclei (%) [4]: 50% and 57% | Population Hoechst High Intensity Objects (%) [4]: 2% and 9% | Population Membrane Permeable-Phenotype (%) [4]: 54% and 45% | Population Mitochondria Different-Phenotype (%) [4]: 42% and 53% | Population Mitotic Cells (%) [4]: 28% and 13% | Population Normal (%) [4]: 97% and 90% | Population Pyknosed Nuclei (%) [4]: 24% and 22% | Population Tubulin-Different-Phenotype (%) [4]: 49% and 48% | Total Cell Count [4]: 224 and 115 | Population Apoptotic (%) [5]: 80% and 93% | Population Fragmented Nuclei (%) [5]: 21% and 17% | Population Healthy Nuclei (%) [5]: 65% and 73% | Population Hoechst High Intensity Objects (%) [5]: 2% and 3% | Population Membrane Permeable-Phenotype (%) [5]: 10% and 6% | Population Mitochondria Different-Phenotype (%) [5]: 5% and 4% | Population Normal (%) [5]: 97% and 96% | Population Pyknosed Nuclei (%) [5]: 13% and 8% | Population Tubulin-Different-Phenotype (%) [5]: 3% and 2% | Total Cell Count [5]: 369 and 203 | Population Apoptotic (%) [6]: 73% and 92% | Population Fragmented Nuclei (%) [6]: 21% and 26% | Population Healthy Nuclei (%) [6]: 47% and 49% | Population Hoechst High Intensity Objects (%) [6]: 3% and 8% | Population Membrane Permeable-Phenotype (%) [6]: 43% | Population Mitochondria Different-Phenotype (%) [6]: 26% and 36% | Population Normal (%) [6]: 96% and 91% | Population Pyknosed Nuclei (%) [6]: 30% and 24% | Population Tubulin-Different-Phenotype (%) [6]: 31% and 42% | Total Cell Count [6]: 265 and 126
